These results are taken from ChEMBL document CHEMBL1150416, “Design, synthesis and spectroscopic studies of resveratrol aliphatic acid ligands of human serum albumin” (Bioorg Med Chem, 2008).

Series [1] in a line: Solubility in phosphate buffer assessed per 100 g at pH 7. It counts as physicochemical. An outline of the steps:
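Excess solid stirred 1 h with pure water or 50 mM phosphate buffer (pH 7; 20 mM NaH2PO4 + 30 mM Na2HPO4) in a sealed dual-wall flask held at 295 K by circulating water. The solid was removed by two 2-min centrifugations. Dissolved content was read by UV–vis at 304 nm and converted using an extinction coefficient of 33,913 M-1 cm-1.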

The target in series [2] is T1, Albumin (Homo sapiens, UniProt P02768). The series can be described thus: Binding affinity to human serum albumin by fluorescence quenching measurement. It counts as ADME. Conditions: isolated protein. In a few lines: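 HSA intrinsic (Trp) fluorescence quenching at 298 K in 50 mM phosphate buffer, pH 7. HSA was held at a fixed level while compound amounts were increased. Excitation 280 nm, emission recorded 290–360 nm, intensity taken at 350 nm; samples read 2 min after mixing, with buffer blanks. Ka was obtained by fitting the modified Stern–Volmer equation.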
T1 sequence (P02768 whole entry): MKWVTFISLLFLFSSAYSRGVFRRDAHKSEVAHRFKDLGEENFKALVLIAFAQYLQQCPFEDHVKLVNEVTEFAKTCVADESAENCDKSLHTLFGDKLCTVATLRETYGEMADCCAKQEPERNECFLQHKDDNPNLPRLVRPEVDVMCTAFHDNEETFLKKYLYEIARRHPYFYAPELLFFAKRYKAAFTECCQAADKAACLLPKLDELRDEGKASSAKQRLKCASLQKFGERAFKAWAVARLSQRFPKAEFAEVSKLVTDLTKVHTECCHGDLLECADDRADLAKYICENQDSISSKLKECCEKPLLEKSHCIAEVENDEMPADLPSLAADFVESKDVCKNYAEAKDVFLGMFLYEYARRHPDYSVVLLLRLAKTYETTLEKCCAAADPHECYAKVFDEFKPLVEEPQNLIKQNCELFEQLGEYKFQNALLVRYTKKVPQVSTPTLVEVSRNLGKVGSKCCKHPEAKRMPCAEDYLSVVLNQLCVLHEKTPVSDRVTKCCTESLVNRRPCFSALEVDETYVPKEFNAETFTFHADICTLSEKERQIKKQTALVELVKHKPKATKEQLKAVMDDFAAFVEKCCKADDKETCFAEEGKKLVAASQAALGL

Series [3] has as its target T1, Albumin. The series can be described thus: Binding affinity to human serum albumin assessed as increase in drug-induced fluorescence at 4 uM by fluorescence enhancing measurement. It counts as ADME. Conditions: isolated protein. An outline of the steps: (§1)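 HSA binding was read as the resveratrol-moiety fluorescence at 388 nm. The compound was fixed at 4 µM in 50 mM phosphate buffer, pH 7, with HSA either fixed at 4 µM or increased from 2 to 16 µM, at 298 K. Solutions were read 2 min after mixing against buffer/HSA blanks. Ka came from a non-linear fit of fluorescence versus [HSA].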

Series [4] can be described thus: Solubility in over saturated phosphate buffer assessed per 100 g at pH 7 after 2 mins. It is filed as physicochemical. The following applies: pH 7, 2 min. An outline of the steps:
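Over-saturated solution made by tapping a suspension in 50 mM phosphate buffer (pH 7) for 2 min at 295 K. Content was read by UV–vis at 304 nm and converted using an extinction coefficient of 33,913 M-1 cm-1.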

Series [5] is described as follows: Aqueous solubility assessed per 100 g in pure water. Conditions: pH 7.
Series [6] addresses T1, Albumin. The series can be described thus: Binding affinity to human serum albumin at 4 uM by fluorescence enhancing measurement. It is filed as ADME. Conditions: isolated protein. In a few lines: as §1
In series [7] the target is T1, Albumin. The series can be described thus: Binding affinity to human serum albumin at 4 uM by UV-vis measurement. It is filed as ADME. In a few lines:
(§2)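 The compound was held at 4 µM in 50 mM phosphate buffer, pH 7 (20 mM NaH2PO4 and 30 mM Na2HPO4), and HSA was added at increasing concentrations. UV–vis absorbance of the compound was read at 318 nm, 2 min after thorough mixing. Buffers without HSA and with matching HSA levels served as blanks. Each compound solution was used only once.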

Series [8] concerns the target T1, Albumin. The series can be described thus: Binding affinity to human serum albumin assessed as decrease in UV absorbance by UV-vis measurement. It counts as ADME. On the set-up: scale not given: the % may be the effect or the level left. Conditions: isolated protein. In a few lines:
as §2

Consider `O=C(O)COc1ccc(/C=C/c2cc(O)cc(O)c2)cc1`, for which the solubility in series [1] was determined as 313.8 mg; in series [4] it was 867.8 mg; in series [5], 80.91 mg. The compound also showed a Ka at Albumin [2] of 2.95 ×10⁵ /M. Moreover, the Activity on Albumin [3] is 50%.
Consider `COC(=O)CCCCCOc1ccc(/C=C/c2cc(O)cc(O)c2)cc1`, for which the figures for the solubility in series [1] and in series [5] were 0.085 mg and 0.032 mg, respectively. The compound further yielded a Ka at Albumin [2] of 3.05 ×10⁵ /M.
Turning to `CCOC(=O)COc1ccc(/C=C/c2cc(O)cc(O)c2)cc1`, the solubility turned out to be 1.4 mg in series [1] and 1.93 mg in series [5]. The compound further showed a Ka at Albumin [2] of 1.14 ×10⁵ /M.
For the compound `O=C(O)CCCCCOc1ccc(/C=C/c2cc(O)cc(O)c2)cc1` [RESVERATROL HEXANOIC ACID], the solubility is given as 10.54 mg in series [1] and 4.52 mg in series [5]. Further, the Ka at Albumin [2] came out at 67 ×10⁵ /M; at Albumin [6] it was 31.2 ×10⁵ /M; at Albumin [7] (human, isolated protein, 4 µM), 26.2 ×10⁵ /M. For the same compound, on Albumin [7], binding was put at a Kd of 382 nM. Also, the Activity at Albumin [8] was 20%.
For the compound `Oc1ccc(/C=C/c2cc(O)cc(O)c2)cc1` [RESVERATROL], the solubility in series [1] and in series [5] was 3.24 mg each time. The compound further displayed a Ka at Albumin [2] of 1.64 ×10⁵ /M.

One may read the Kd as the equilibrium constant for the complex coming apart.
